Assay outcomes from PubChem BioAssay.
Only some compounds are listed: those with a hit (about 2.1% of all), similar ones and a draw of the others.
IMP-1 inhibitor: inhibitors of Pseudomonas aeruginosa IMP-1 metallo-beta-lactamase. purified IMP-1, nitrocefin hydrolysis, epi-absorbance fluorescence. inhibition, % at 5.6 µM. 290,000 tested, 0.45% active;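 active means inhibition above the mean plus 3 SD of all compounds in the same screening run, cut at about 4.5% in these data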;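 further: 0% = IMP-1 with DMSO and 100% = DMSO wells lacking enzyme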
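System: Purified IMP-1 | Read-out basis: Percent enzyme inhibition | Controls: IMP-1 with DMSO as 0%, enzyme-free DMSO as 100% | Replicates: One well per compound | Doses: 5.6 µM nominal single concentration | Detection: Epi-absorbance fluorescence, 480 nm excitation, 530 nm emission | Incubation: 25 °C, 15 min preincubation, 25 min reaction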
MsrA act: activators of bovine methionine sulfoxide reductase A; purified bovine MsrA, absorbance read-out; activation, % at 10.6 µM; 360,000 tested, 0.3% active; in the data active means activation above about 7.5%;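 further: 0% = vehicle and 100% = reference activator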
VIM-2 inh: inhibitors of Pseudomonas aeruginosa VIM-2 metallo-beta-lactamase; purified VIM-2, nitrocefin hydrolysis, epi-absorbance fluorescence; inhibition, % at 5.6 µM; 290,000 tested, 0.89% active; AID 1527;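 active means inhibition above the mean of all tested compounds plus 3 SD, cutoff set per screening run, cut at about 7.5% in these data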;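 further: red hydrolysis product quenches plate fluorescence so inhibitors raise well fluorescence; 0% = enzyme with DMSO and 100% = DMSO without enzyme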
PKA-R2B activ: activators of human PKA-R2B complex; PKA-R2B holoenzyme dissociation, Cy5-IP20 fluorescence polarization; R2B truncated from residue 108, S112A mutant; 0% DMSO only, 100% 113 µM cGMP; activation, % at 11.4 µM; 340,000 tested, 0.079% active; P22694+P31323;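 active means activation above a cutoff set at the mean over all compounds plus 3 SD, cut at about 18% in these data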;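 further: higher means more holoenzyme dissociation and a rise in polarization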
Target sequence (P31323 whole entry, looked up, other chains not shown, the tested form may be a part): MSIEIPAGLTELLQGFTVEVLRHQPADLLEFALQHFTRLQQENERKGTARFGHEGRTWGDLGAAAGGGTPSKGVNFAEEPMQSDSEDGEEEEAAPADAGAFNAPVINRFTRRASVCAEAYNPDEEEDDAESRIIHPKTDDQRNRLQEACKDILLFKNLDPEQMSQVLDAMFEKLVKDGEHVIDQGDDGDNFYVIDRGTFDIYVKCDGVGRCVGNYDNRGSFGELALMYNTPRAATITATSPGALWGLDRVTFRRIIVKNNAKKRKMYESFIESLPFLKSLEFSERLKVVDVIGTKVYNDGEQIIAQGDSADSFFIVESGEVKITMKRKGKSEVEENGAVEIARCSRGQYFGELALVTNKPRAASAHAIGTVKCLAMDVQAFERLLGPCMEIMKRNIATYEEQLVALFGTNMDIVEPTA
MsrA inhibitor: inhibits bovine methionine sulfoxide reductase A | purified bovine MsrA, absorbance read-out | 360,000 tested, 0.75% active | inhibition, % at 15.5 µM;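 further: 0% = vehicle wells with enzyme and 100% = reference inhibitor wells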
PKA-R1A act: PKA-R1A complex activation. P00514+P68181. PKA-R1A dissociation, Cy5-IP20 fluorescence polarization; scaled: DMSO 0%, 113 µM cGMP 100%. activation, % at 11.4 µM. 340,000 tested, 0.083% active;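 active means percent activation above the mean of all tested compounds plus 3 SD, cut at about 19% in these data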;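 further: higher means more PKAc released from R1A so a rise in polarization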
MsrA inh confirm: confirmation of bovine MsrA inhibitors | shares compounds with MsrA inhibitor | purified bovine MsrA, absorbance read-out | inhibition, % at 15.5 µM | 2,300 tested, 41% active;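 further: coupled to thioredoxin reductase with NADPH and selenocystamine and DMSO as substrate; 0% = vehicle only and 100% = full effect of reference inhibitor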
* marks the source's active call; other numbers are inactive results; x = no result given. Unless noted, no stated cut-off is given here; in the data, active means inhibition above about 4.5%; inactive means the rest.

SMILES | IMP-1 inhibitor | MsrA act | VIM-2 inh | PKA-R2B activ | MsrA inhibitor | PKA-R1A act | MsrA inh confirm
COc1cc(/C=N/NC(=O)c2cc(C3CC3)[nH]n2)ccc1O | -3 | -6 | -3 | -1 | 5.2* | -3 | 3
O=C(O)COc1ccccc1C=NNC(=O)c1ccc(NS(=O)(=O)c2cccs2)cc1 | x | -5 | x | -3 | 5.9* | -6 | 4
OC1=C(O)c2nc3ccccc3nc21 | -2 | -3 | -1 | 1 | x | -4 | x
COc1ccc(/C=N/NC(=O)c2ccc(CSc3nncn3C)cc2)cc1OC | -1 | -6 | 2 | -4 | 4.8* | 0 | 4
Cc1ccc(C(=O)NC2CCCC2)cc1S(=O)(=O)N1CCCCC1 | -2 | -3 | -3 | 1 | 0 | -2 | x
CCCc1cc(=O)n2[nH]c(NCc3ccccc3F)nc2n1 | -3 | 0 | -1 | 11 | -1 | 2 | x
NS(=O)(=O)c1ccc2nc(NC(=O)c3ccncc3)sc2c1 | -3 | -6 | -4 | -2 | 5.6* | -7 | 4
O=C(c1ccc(Cl)cc1)C1C2C(=O)N(c3ccccc3)C(=O)C2C2CCCN21 (stereo unspecified) | -5 | -4 | -4 | -4 | 1 | 4 | x
Cc1ccsc1/C=N\NC(=O)c1cc(C(C)(C)C)[nH]n1 | -3 | -5 | -1 | -1 | 5.3* | 10 | 4
COc1ccc(C(C(=O)NC(C)(C)C)N(CCc2ccc(OC)c(OC)c2)C(=O)CCC(=O)Nc2cc(C)on2)cc1 (stereo unspecified) | -2 | -4 | -1 | -5 | -1 | -2 | x
S=C1NC2(CCCCC2)Nc2ccccc21 | 0 | -6 | -2 | 3 | 6.4* | 4 | 7.2*
COc1ccc(NS(=O)(=O)c2ccc(OC)c(OC)c2)cc1OC | -4 | 1 | -1 | -6 | 0 | -5 | x
COc1ccc(-c2nnc3ccc(SCC(=O)N4CCOCC4)nn23)cc1 | x | -2 | x | x | 0 | x | x
CNC(=O)c1c(NC(=O)c2ccc(S(=O)(=O)N3CCCC3)cc2)sc2c1CCN(C(C)C)C2 | -2 | x | 1 | x | -1 | x | x
CCOc1ccc(C(=O)N/N=C/c2ccc(-c3ccc(S(=O)(=O)Nc4ncccn4)cc3)o2)cc1 | -3 | -6 | -4 | -15 | 6.0* | 12 | 4.9*
Cc1ccc([C@H]2C[C@@H](n3cc(COC(=O)c4ccccc4)nn3)[C@H](O)CN2C(=O)c2cccs2)cc1 | x | -6 | x | 7 | 0 | 7 | x
N#Cc1ccccc1COC(=O)c1cccc(S(=O)(=O)N2CCCC2)c1 | x | -9 | x | -13 | -1 | -7 | x
CCOc1cc(/C=N/NC(=O)c2ccc(CN3CCOCC3)cc2)ccc1OC | -2 | -12 | -3 | 5 | 5.3* | 1 | 4
CCCN(CC(=O)Nc1ccccc1C)C(=O)c1ccc(=O)n(Cc2ccccc2)n1 | x | -2 | x | -6 | -1 | -1 | x
CN1CCC(OC(=O)c2ccccc2)CC1 | 0 | 0 | -1 | -12 | 1 | -9 | x
O=C(CNC(=O)c1ccco1)N=Nc1c(O)[nH]c2ccc([N+](=O)[O-])cc12 | -3 | -2 | 0 | -9 | 5.8* | -7 | 2
Nc1cc(=O)[nH]c(SCC(=O)Nc2ccc3c(c2)CCC3)n1 | -3 | -1 | -3 | 5 | 0 | -8 | x
O=C(O)c1ccc(N/N=C/c2ccc(F)c(F)c2)cc1 | -1 | -5 | -1 | 5 | 7.9* | -2 | 5.9*
Nc1ccc(-c2nc3ccc(C(=O)O)cc3s2)cc1 | 2 | -4 | 2 | 1 | 5.9* | 1 | 7.2*
CCOC(=O)C1(C)CCCCCN1C(=O)c1ccc(Cl)nc1 (stereo unspecified) | x | -1 | x | x | 1 | x | x
SMILES | IMP-1 inhibitor | MsrA act | VIM-2 inh | PKA-R2B activ | MsrA inhibitor | PKA-R1A act | MsrA inh confirm
Cc1ccc(OCC(=O)Nc2ccc(S(=O)(=O)NC3=NCCCCC3)cc2)cc1 | x | -1 | x | -4 | 0 | 3 | x
COc1cccc2c1Oc1cc([N+](=O)[O-])cc(N(C)C(C)=O)c1C=C2 | 0 | -8 | 0 | -3 | 15* | -8 | 11*
COc1ccc(S(=O)(=O)Nc2cc(SCC(=O)O)c(O)c3ccccc23)cc1 | 3 | 5 | 6 | -5 | 7.4* | 0 | 0
COc1cc(-c2cc(=O)c3c(O)cc(O)cc3o2)ccc1O | -3 | -4 | 0 | x | x | x | x
COc1cc2sc(-c3ccc(S(C)(=O)=O)cc3)c(C(=O)NCCCCO)c2cc1OC | x | -4 | x | -4 | 5.5* | -1 | 2
N#CC(C(=O)c1ccco1)c1ccccn1 (stereo unspecified) | -4 | -8 | -1 | -4 | 5.9* | -9 | 4
O=C(NN=Cc1ccc(O)cc1)C(=O)NN=Cc1ccc(O)cc1 | x | 0 | x | 5 | 6.1* | 4 | 2
